Experimental data from ChEMBL document CHEMBL1140883, “Synthesis and antitumor activity of novel amsacrine analogs: the critical role of the acridine moiety in determining their biological activity” (Bioorg Med Chem, 2009).
Activity calls are given as the source filed them. The rule behind the calls is not given here.

Legend:
A-431 = experiment: Cytotoxicity against human A431 cells after 72 hrs by MTT assay; format: functional, cell-based; conditions: A-431, 72 h
Summary of the method: (§1)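 Cells kept in log phase at 37 °C, 5% CO2, in RPMI-1640 with 10% foetal calf serum. Seeded at 3–8 × 10^4 mL^-1 according to growth rate. Treated 72 h with increasing drug concentrations, final solvent 0.5%. MTT read-out as absorbance at 540 nm, expressed as % of untreated control. IC50 taken from dose–survival curves.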

A549 = experiment: Cytotoxicity against human A549 cells after 72 hrs by MTT assay; format: functional, cell-based; conditions: A549, 72 h
Summary of the method: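 A549 cells kept in log phase at 37 °C, 5% CO2, in F-12 Ham's with 15% foetal calf serum, penicillin 50 units mL^-1 and streptomycin. Seeded at 3–8 × 10^4 mL^-1, then treated 72 h with increasing concentrations, final solvent 0.5%. MTT absorbance at 540 nm as % of untreated control. IC50 taken from dose–survival curves.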

2008 = experiment: Cytotoxicity against human 2008 cells after 72 hrs by MTT assay; format: functional, cell-based; conditions: Homo sapiens, 2008, 72 h; summary of the method: as §1
MCF7 = experiment: Cytotoxicity against human MCF7 cells after 72 hrs by MTT assay; format: functional, cell-based; conditions: MCF7, 72 h; summary of the method: as §1
HL-60 = experiment: Cytotoxicity against human HL60 cells after 72 hrs by MTT assay; format: functional, cell-based; conditions: HL-60, 72 h; summary of the method: as §1
Salmonidae = experiment: Binding affinity to salmon testes DNA assessed as negative dichroic signal by linear dichroism experiment
Summary of the method: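 Flow linear dichroism on salmon testes DNA at 1.5 × 10^-3 M in ETN buffer (10 mM Tris, 10 mM NaCl, 1 mM EDTA, pH 7). DNA orientation by shear gradient at 500–700 rpm. Spectra recorded at 25 °C at [drug]/[DNA] ratios of 0, 0.02, 0.04 and 0.08, each spectrum accumulated four times. DNA concentration from ε260 6600 M^-1 cm^-1.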

Activity (Salmonidae) | SMILES | IC50 (A-431) [µM] | IC50 (A549) [µM] | IC50 2008 [µM] | IC50 (MCF7) [µM] | IC50 (HL-60) [µM]
 | COc1ccc2nc3oc(=O)ccc3c(Cl)c2c1 | 97 | > 100 | > 100 | > 100 | > 100
 | COc1ccc2c(Cl)c3ccc(=O)oc3nc2c1 | > 100 | 53.4 | > 100 | 50.1 | 60.3
Active | COc1cc(NS(C)(=O)=O)ccc1Nc1c2ccccc2nc2ccccc12 [AMSACRINE] | 5.89 | 3.52 | 4.31 | 5.13 | 1.15
 | COc1ccc2nc3oc(=O)ccc3c(Nc3ccc(NS(C)(=O)=O)cc3OC)c2c1 | 85.7 | > 100 | > 100 | > 100 | 95.2
 | COc1ccc2c(Nc3ccc(NS(C)(=O)=O)cc3)c3ccc(=O)oc3nc2c1 | 92.7 | > 100 | > 100 | > 100 | > 100
 | COc1cccc2c(Cl)c3ccc(=O)oc3nc12 | 55.3 | 75.4 | 60.6 | 54.1 | 37.1
 | CS(=O)(=O)Nc1ccc(Nc2c3ccccc3nc3oc(=O)ccc23)cc1 | 94.1 | > 100 | > 100 | > 100 | 92.1
 | COc1cc(NS(C)(=O)=O)ccc1Nc1c2ccccc2nc2oc(=O)ccc12 | > 100 | > 100 | > 100 | > 100 | > 100
 | COc1cc(NS(C)(=O)=O)ccc1Nc1c2ccc(=O)oc2nc2c(OC)cccc12 | > 100 | 81.5 | > 100 | > 100 | > 100
 | COc1ccc2nc3oc(=O)ccc3c(Nc3ccc(NS(C)(=O)=O)cc3)c2c1 | 55.6 | > 100 | 68.2 | 60.6 | 47.3
 | COc1cccc2c(Nc3ccc(NS(C)(=O)=O)cc3)c3ccc(=O)oc3nc12 | > 100 | > 100 | > 100 | > 100 | > 100
 | O=c1ccc2c(Cl)c3ccccc3nc2o1 | 54.3 | 62.9 | 52.6 | > 100 | 39.5
